Measured values reported in the EternaBench riboswitch data.

Tested on: MS2 coat protein
Test: apparent Kd, MS2 coat protein; higher = weaker binding; RNA-MaP array; FMN 200 µM where present
Outline: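 Each design was made on Illumina sequencing-chip clusters by stalled E. coli RNA polymerase and titrated with SNAP-549-labelled MS2 coat protein from 0.7 or 1.5 nM, doubling to 3 µM, in the absence and then the presence of constant ligand. The buffer was 100 mM Tris-HCl pH 7.5, 80 mM KCl, 4 mM MgCl2, BSA, DTT, yeast tRNA and Tween-20. The apparent Kd is the median of filtered per-cluster fits of binding curves, with green signal normalised to red-channel RNA signal and control-cluster median Fmax.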

[1] = designed as: OFF switch for flavin mononucleotide, no ligand
[2] = ligand present: flavin mononucleotide, designed as: OFF switch for flavin mononucleotide
[3] = designed as: ON switch for flavin mononucleotide, no ligand
[4] = ligand present: flavin mononucleotide, designed as: ON switch for flavin mononucleotide

Sequence | apparent Kd [1] | apparent Kd [2] | apparent Kd [3] | apparent Kd [4]
GUCAGCUCGUGAGGAUAUACAUGUGCUGGAUACAGCACUAAUUAAAUCACAUGAGGAUCACCCAUGUAGAAGGCACGAGCUGAU | 16.7 nM | 24.8 nM | – | –
GUCAGCUCGUGAGGAUAUACUUCACUGCUUCGGCAGUGUAUUAAGAUCACAUGAGGAUCACCCAUGUAGAAGGCACGAGCUGAU | 22.8 nM | 182 nM | – | –
GUCAGCUUGUGAGGAUAUACAACACUGCUUCGGCAGUGUAUUAAGAUCACAUGAGGAUCACCCAUGUAGAAGGCACGAGCUGAU | 14 nM | 257 nM | – | –
GUCAUCUCAUGAGGAUAUGCUCGGGUUUCCCGAGCAGAAGGCAUGUCAUAAGACAUGAGGAUCACCCAUGUAUUUAAGAUUGUA | – | – | 49.6 nM | 8.92 nM
GUCAUGGUAACAGGAUAUCGUUGAUAAAAGUUAUACAUGAGGAUCACCCAUGUCCGCACUAAGGGCGAGAAGGGUUAUUAUCAC | – | – | 501 nM | 382 nM
GUCCUACAUGAGGAUCACCCAUGUAAGGAUAUGCUAGCGGUCGGAAGACUGACUGCUAGCAGAAGGUACAUGAU | 15 nM | 24.5 nM | – | –
GUCGGAAACGACAAGUAGCAAUCGGAGGAUAUUCAUUAAAACAUGAGGAUCACCCAUGUAAAAUGGGAGAAGGCCGAUUGCUAC | – | – | 13.6 nM | 6.03 nM
GUCGUGUGAGGAUAUGAUUUUUAGGCGGGAUUGCGACUGCUUCAGAAGGCACAUGAGGAUCACCCAUGUAUGAA | 11.3 nM | 38.8 nM | – | –
GUCGUGUGAGGAUAUGAUUUUUCGGCGGGCUUGCGUCUGCUUCAGAAGGCACAUGAGGAUCACCCAUGUUUGUC | 12 nM | 29.5 nM | – | –
GUCUCGAUGUAAGGAUAUGCAGUGGAUAACACUGCAGAAGGUACAUGAGGAUCACCCAUGUAACUCUAAUAAUAAUAACGAGAC | 13.1 nM | 17.3 nM | – | –
GUCUUCAUGACAUGAGGAUCACCCAUGUGUUAUAUUUUUACUAAGGAUAUAUUUUUAAUGUUGAGAUAGAAGGUAGUUUCGGUC | 101 nM | 121 nM | – | –
GUGAAACAUGAGGAUCACCCAUGUGAGGAUAUGUUUUAGUAAUGAUGAAAGUAAAUCUACAGAAGGCACAAUGG | 75.8 nM | 117 nM | – | –
GUGACGAAUGUAGGAUAUGCUGAGGAUAACUCAGCAGAAGGACAUGAGGAUCACCCAUGUACUAUGAGUGAAUAAUAACGUCAC | 82.2 nM | 756 nM | – | –
GUGAGUAGUCAGGAUAUGCUGUACAAAAGUACAGCAGAAGGGAUUACAUGAGGAUCACCCAUGUUUUCUUCAUG | 83.5 nM | 564 nM | – | –
GUGCCUUGGGAGAAGGAUAAUAAUAAAUAAAUAAUAGGAUAUUCAUACCGGAAACGGACAUGAGGAUCACCCAUGUGGCACAAA | – | – | 413 nM | 125 nM
GUGCCUUGGGAGAAGGUUAUUGGCAAAGCUAUUAAAGGAUAUUCAUACCGGAAACGGACAUGAGGAUCACCCAUGUGGCACAAA | – | – | 752 nM | 208 nM
GUGCGGUCAGGAUAUGCAUGGCGGGACUUGCGUCGUGGCGUGGAGAAGGGACAUGAGGAUCACCCAUGUGGAGG | 107 nM | 84.9 nM | – | –
GUGCGUGGCUAGGAUAUUGUGGGUUUUUGUCAGCGAGAAGGAGCCACAUGAGGAUCACCCAUGUGGUGUUGCUC | 187 nM | 57.1 nM | – | –
GUGCUUAUCGAAGGAUAUGGUUACAUGAGGAUCACCCAUGUUAUGCUUGGUUACUUGUUUAGUUUCCAGAAGGUCGAUUAGUUG | 75.5 nM | 170 nM | – | –

Sequence | apparent Kd [1] | apparent Kd [2] | apparent Kd [3] | apparent Kd [4]
GUGGCCCAGGCACAGGAUAUGUUUCUCGUAACAUGAGGAUCACCCAUGUGCCUAUGAGAUUGUUUGCAGAAGGGUGCACGCCACG | – | – | 449 nM | 24 nM
GUGGUCAGACAUGAGGAUCACCCAUGUGGAAUAAAUAACAGACAGGAUAUCAAAUAUAGGAUAUAUGAGAAGGGUCGAUUGGUG | – | – | 99.5 nM | 84.3 nM
GUGGUCAGACAUGAGGAUCACCCAUGUGGAAUAAAUAACGGACAGGAUAUGCAAUAUAGGAUAUAGUAGAAGGGUUGAUUGGUG | – | – | 56.5 nM | 60.6 nM
GUGGUCAGACAUGAGGAUCACCCAUGUGGAAUAAAUAAGGAGAAGGAUAUUCAAUAUAGGAUAUAGAAGAAGGUCUGGUUGGUG | – | – | 73.7 nM | 82.7 nM
GUGGUCAGACAUGAGGAUCACCCAUGUGGAAUAAAUAAGGCAUAGGAUAUGAAAUAUAGGAUAUAUCAGAAGGAUGGGUUGGUG | – | – | 164 nM | 191 nM
GUGGUGCAUAUACGUGGAUGUACAUGAGGAUCACCCAUGUGAGAGGAUAUGCGGAUACUAGCUCAGCAGAAGGCUUACAAAUGA | 15.2 nM | 45.8 nM | – | –
GUGGUGUAGAUACAGGAUAUGUUGCUCGUAACAUGAGGAUCACCCAUGUAUCUAUGAGAUAAAAUGCAGAAGGGUGCACACCACU | – | – | 357 nM | 19.1 nM
GUGGUUGUCGUAGGAUAUGUAGGAUAUUCCUACAUGAGGAUCACCCAUGUUCGCAUGGAAGAAGGACAGAAGGACGAUGACCAC | – | – | 1250 nM | 10.2 nM
GUGGUUGUCGUAGGAUAUGUAGGAUAUUCCUACAUGAGGAUCACCCAUGUUCGCAUGGAAGAAUGACAGAAGGACGAUGACCAU | – | – | 330 nM | 82.6 nM
GUGUACAGAGGAUAUACAAUAGGAGUUACGAAAGUAACUUCACAUGAGGAUCACCCAUGUAGAAGGCUGUACAC | 18.1 nM | 37.8 nM | – | –
GUGUACAGAGGAUAUACACGAGUAGUUACGAAAGUAACUAUACAUGAGGAUCACCCAUGUAGAAGGCUGUACAC | 19.1 nM | 30.5 nM | – | –
GUGUACAGAGGAUAUACAGGAGCUAGGAAACUAGCAACCUCACAUGAGGAUCACCCAUGUAGAAGGCUGUACAC | 251 nM | 66.7 nM | – | –
GUGUACAGAGGAUAUACUUGAAUCUAGCGAAGCUAGGUUUGACAUGAGGAUCACCCAUGUAGAAGGCUGUACAC | 15.3 nM | 20.5 nM | – | –
GUGUGAUUAAGAGGAUAUAUACAACAUGAGGAUCACCCAUGUACCCGUGUAGUAGAAGGUUUGUUUUUAUAUAAUAUUAUAUUU | – | – | 26.5 nM | 21.9 nM
GUGUGCUGAGGAUAUACACAGGAAUAGAAGAUAAGAUAAUCACAUGAGGAUCACCCAUGUAGAAGGCAGAGUGU | 15.2 nM | 17.3 nM | – | –
GUUAACACAUGAGGAUAUGCUCGCAUUUCAAGAGCAGAAGGUAUGUCUAUAGACAUGAGGAUCACCCAUGUAUUUAUCAUUGAA | – | – | 274 nM | 52.6 nM
GUUACAUGAGGAUCACCCAUGUAUGUGUGGGAGUAAGUGUCUUAGGAUAUCUAUUAGUUAAAUUAAGAGAAGGAAGAUUGUUGU | – | – | 119 nM | 127 nM
GUUAGUUAAGGAUAUACAGGGAGCUGCGGCGUCUCGCCGCAACAUGAGGAUCACCCAUGUAGAAGGUGGCCAUU | 548 nM | 586 nM | – | –
GUUAUAGGAGGAUAUACAUGAGGAUCACCCAUGUCUCAUCCAUGGCAACGAACCUAUUGUAGAAGGCUUGAAGA | 28.9 nM | 113 nM | – | –

Sequence | apparent Kd [1] | apparent Kd [2] | apparent Kd [3] | apparent Kd [4]
GUUAUUUAUGUAGGAUAUGCGAGGCGAGCCUAAGCAGAAGGACAUGAGGAUCACCCAUGUAUUGCGGUUUGUGUUCAGAUCGCU | 27.3 nM | 84.9 nM | – | –
GUUCCACAUGAGGAUCACCCAUGUGAGGAUAUGGAUUCGCUGGCCGUAGCCAGUGGAUCCAGAAGGCGCAUGAU | 39.9 nM | 153 nM | – | –
GUUCUUCCUGUGAGGAUAUCCAUGUGUCGGUUUGUGGAGAAGGUACAUGAGGAUCACCCAUGUCACCCGCGUUA | 14.7 nM | 17.7 nM | – | –
GUUGCUUUCCGAGGAUAUUCAGGGCGUGGAUAUACAUGAGGAUCACCCAUGUGGCGGAAGCCUAGGGAGAAGGCGGGCUGCUUC | – | – | 41.1 nM | 20.5 nM
GUUGUUUAUGUAGGAUAUGCGAGGCGAGCCUAAGCAGAAGGACAUGAGGAUCACCCAUGUAUUGCGGUCUGCGUUCAGAUCGCU | 32.4 nM | 135 nM | – | –
GUUUAGUGAGGAUAUGUGGCUUCGAUCGAGCGCGGUCUGCUACAGAAGGCACAUGAGGAUCACCCAUGUUUCUC | 118 nM | 424 nM | – | –
GUUUCACAUGAGGAUCACCCAUGUGAGGAUAUAGAUUUGUUAACCGUAGUUAAUAGAUCUAGAAGGCGCGUGAU | 60.7 nM | 66.1 nM | – | –
GUUUCGUGAGGAUAUGUGGCUUCGAUCGUGCGAAAAAGGCUACAGAAGGCACAUGAGGAUCACCCAUGUUCCUC | 119 nM | 568 nM | – | –
GUUUUCGCAUGAGGAUAUGCUCGCAUUUCAAGAGCAGAAGGUAUGUCUUUAGACAUGAGGAUCACCCAUGUAUUUAUCAUUGAA | – | – | 101 nM | 26.2 nM
GUUUUCGCAUGAGGAUAUGCUCGCAUUUCUAGAGCAGAAGGUAUGUCUAUAGACAUGAGGAUCACCCAUGUAUUUAACUUUGAA | – | – | 186 nM | 34.4 nM
GUUUUUUGUCAUGUACAUGAGGAACAUGAGGAUCACCCAUGUAGAAGGAAUUUUUUUAAGUUUAGUUAGGAUAUACAUAUAUUG | 50.6 nM | 31.9 nM | – | –
UAAAAGCUAGGAUAUACAUGAGGAUCACCCAUGUAAUCUCUCACUUACACGGAGGAUCGUAGAAGGAGCACAAA | 21.7 nM | 55.6 nM | – | –
UAAAAGUGAGGAUAUACAUUAAGGUAAGUCCGGAUGCGAAGACAUGAGGAUCACCCAUGUAGAAGGCACACAAA | 32.1 nM | 146 nM | – | –
UAAAAGUUAGGAUAUACAUGAGGAUCACCCAUGUCGCGGAACCGCGGCGAUUACUCCUGUAGAAGGAACAUCGU | 165 nM | 291 nM | – | –
UAAACGUUCUAGAAGGUGCUUUUGUUAAACAAGCAAGGAUAUAGACAUGAGGAUCACCCAUGUCUUUGAGACAUCGACAUACUU | 8.41 nM | 9.14 nM | – | –
UAAAGACAUGAGGAUCACCCAUGUGAGGAUAUCGGAGGUGACGGAGCGUCGAGUUCGGCGAGAAGGCGCAGGAA | 81 nM | 53.9 nM | – | –
UAAAUACAUGAGGAUCACCCAUGUCAAAAGACAUGAGGAUAUGUACAGACUUCGGUCUGUACAGAAGGCAUGAAUA | – | – | 652 nM | 46.7 nM
UAAAUGUCAGGAUAUUGUUAAUUUAGUUGUUUGUAUUAGUUCGAGAAGGGACAUGAGGAUCACCCAUGUUGUUU | 28.9 nM | 31.1 nM | – | –
